# According to ChEMBL document CHEMBL1159121, “Synthesis, in vitro structure-activity relationship, and in vivo studies of 2-arylthiazolidine-4-carboxylic acid amides as anticancer agents” (Bioorg Med Chem, 2010):
# Calls of active or inactive are those of the source. No cut-off for these calls is given here.
# Legend:
# A-375 [1] = assay: Antitumor activity against human A375 cells xenografted in athymic nude mouse assessed as tumor growth inhibition at 5 mg/kg, ip once daily administered 7 days after inoculation for 22 days; type: functional; design: scale not given: the % may be the effect or the level left; details: route intraperitoneal
# How it was run: (§1)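 Male athymic nude mice, 4–5 weeks old, received 2.5 × 10^6 A375 cells (FBS-free DMEM mixed 1:1 with Matrigel) subcutaneously in the right dorsal flank. At about 150 mm3 (~day 7), mice were grouped by tumor size (n = 8). Drug in 80% Tween 80/20% Captex 200 was injected daily, with vehicle controls i.p. Calipers twice weekly (a×b²×0.5); % reduction at day 22 = 100×[(T–T0)/(C–C0)]. Body weight tracked.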
# K562 = assay: Growth inhibition of human K562 cells; type: functional
# A-375 [2] = assay: Inhibition of human A375 cells colony formation at 100 uM after 7 days by colony-formation assay; type: functional, cell-based
# Mus musculus = assay: Toxicity in ip dosed athymic nude mouse assessed as body weight loss; type: organism-based; details: in vivo
# How it was run: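 Male athymic nude mice (4–5 weeks) given subcutaneous A375 cells in Matrigel (1:1). At about 150 mm3, near day 7, split into groups of n = 8. Dosed at 5 or 10 mg/kg in 80% Tween 80/20% Captex 200, injected once daily for 22 days. Vehicle (intraperitoneal) and DTIC 60 mg/kg controls. Body weight and activity monitored throughout.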
# A-375 [3] = assay: Antitumor activity against human A375 cells xenografted in athymic nude mouse assessed as tumor growth inhibition at 10 mg/kg, ip once daily administered 7 days after inoculation for 22 days; type: functional; design: scale not given: the % may be the effect or the level left; details: route intraperitoneal; how it was run: as §1
# SN12C = assay: Growth inhibition of human SN12C cells; type: functional
# LNCaP = assay: Cell cycle arrest in human LNCAP cells by assessed as increase in accumulation at subG1 phase […] by flow cytometry; type: functional, cell-based
# LOX IMVI = assay: Growth inhibition of human LOXIMVI cells; type: functional
# NCI-H23 = assay: Growth inhibition of human NCI-H23 cells; type: functional
# A-375 [4] = assay: Inhibition of human A375 cells colony formation at 20 uM after 7 days by colony-formation assay; type: functional; details: A-375, 168 h
# Malme-3M = assay: Growth inhibition of human MALME-3M cells; type: functional
# SK-MEL-2 = assay: Growth inhibition of human SK-MEL-2 cells; type: functional
# MDA-MB-231 = assay: Growth inhibition of human MDA-MB-231 cells; type: functional
# A-375 [5] = assay: Cell cycle arrest in human A375 cells by assessed as increase in accumulation at subG1 phase […] by flow cytometry; type: functional, cell-based
# OVCAR-3 = assay: Growth inhibition of human OVCAR-3 cells; type: functional
# OVCAR-8 = assay: Growth inhibition of human OVCAR8 cells; type: functional
# COLO 205 = assay: Growth inhibition of human COLO205 cells; type: functional
# NCI-H226 = assay: Growth inhibition of human NCI-H226 cells; type: functional
# [6] = Toxicity in mouse assessed as maximum tolerated dose; type: organism-based; details: in vivo
# How it was run: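 Tolerability was determined in ICR mice, with the compound formulated in a co-solvent of 80% Tween 80 and 20% Captex 200.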
# A-375 [7] = assay: Inhibition of human A375 cells colony formation at 2 uM after 7 days by colony-formation assay; type: functional, cell-based
# A549 = assay: Growth inhibition of human A549 cells; type: functional
# SF-539 = assay: Growth inhibition of human SF539 cells; type: functional
# A-375 [8] = assay: Antitumor activity against human A375 cells xenografted in athymic nude mouse assessed as tumor growth inhibition at 60 mg/kg, ip once daily administered 7 days after inoculation for 22 days; type: functional; design: scale not given: the % may be the effect or the level left; details: route intraperitoneal
# How it was run: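 Male athymic nude mice, 4–5 weeks old, injected subcutaneously in the right flank with A375 cells (5 × 10^7/mL, 100 μL, 1:1 Matrigel). Grouped at about 150 mm3 (~day 7), n = 8. DTIC in saline given ip once daily. Caliper volume a×b²×0.5 measured twice weekly; % reduction 100×[(T–T0)/(C–C0)] at day 22. Body weight monitored.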
# SK-MEL-5 = assay: Growth inhibition of human SK-MEL-5 cells; type: functional
# T47D = assay: Growth inhibition of human T47D cells; type: functional
# [9] = Growth inhibition of human Hs 578T cells; type: functional
# SNB-75 = assay: Growth inhibition of human SNB75 cells; type: functional
# [10] = read-out: LC50 (the source's name)
smiles,measurement,setting,value
CCCCCCCCCCCCCCCCNC(=O)[C@@H]1CSC(c2ccc(NC(C)=O)cc2)N1 (mixture of isomers),Activity,A-375 [1],25%
same,GI50,K562,210 nM
same,TGI,K562,430 nM
same,CC50,K562; [10],900 nM
same,Activity,A-375 [2],Active
same,Activity,Mus musculus,Non-toxic
same,Activity,A-375 [3],62%
same,GI50,SN12C,350 nM
same,TGI,SN12C,510 nM
same,CC50,SN12C; [10],740 nM
same,Activity,LNCaP,Dose-dependent effect
same,GI50,LOX IMVI,140 nM
same,TGI,LOX IMVI,300 nM
same,CC50,LOX IMVI; [10],830 nM
same,GI50,NCI-H23,320 nM
same,TGI,NCI-H23,1050 nM
same,CC50,NCI-H23; [10],4860 nM
same,inhibition at 20 µM,A-375 [4],75%
same,GI50,Malme-3M,320 nM
same,TGI,Malme-3M,1110 nM
same,CC50,Malme-3M; [10],3950 nM
same,GI50,SK-MEL-2,250 nM
same,TGI,SK-MEL-2,540 nM
same,CC50,SK-MEL-2; [10],1750 nM
same,GI50,MDA-MB-231,180 nM
same,TGI,MDA-MB-231,320 nM
same,CC50,MDA-MB-231; [10],590 nM
same,Activity,A-375 [5],Dose-dependent effect
same,GI50,OVCAR-3,220 nM
same,TGI,OVCAR-3,420 nM
same,CC50,OVCAR-3; [10],790 nM
same,GI50,OVCAR-8,280 nM
same,TGI,OVCAR-8,730 nM
same,CC50,OVCAR-8; [10],> 100000 nM
same,GI50,COLO 205,1910 nM
same,CC50,COLO 205; [10],> 100000 nM
same,GI50,NCI-H226,230 nM
same,TGI,NCI-H226,390 nM
same,CC50,NCI-H226; [10],690 nM
same,MTD,[6],42 mg/kg
same,Activity,A-375 [7],Active
same,GI50,A549,360 nM
same,TGI,A549,1350 nM
same,CC50,A549; [10],5280 nM
same,GI50,SF-539,260 nM
same,TGI,SF-539,700 nM
same,CC50,SF-539; [10],2810 nM
same,Activity,A-375 [8],42%
same,GI50,SK-MEL-5,750 nM
same,TGI,SK-MEL-5,2130 nM
same,CC50,SK-MEL-5; [10],5130 nM
same,GI50,T47D,240 nM
same,TGI,T47D,530 nM
same,CC50,T47D; [10],2300 nM
same,GI50,[9],180 nM
same,TGI,[9],380 nM
same,CC50,[9]; [10],780 nM
same,GI50,SNB-75,180 nM
same,TGI,SNB-75,330 nM
same,CC50,SNB-75; [10],580 nM
